Converted amounts (≈) assume the structure as drawn. Bounds are passed on as bounds.

The target of assay [1] is T1, Enoyl-[acyl-carrier-protein] reductase [NADH] FabI (Escherichia coli K-12, UniProt P0AEK4).
T1 sequence (P0AEK4 whole entry): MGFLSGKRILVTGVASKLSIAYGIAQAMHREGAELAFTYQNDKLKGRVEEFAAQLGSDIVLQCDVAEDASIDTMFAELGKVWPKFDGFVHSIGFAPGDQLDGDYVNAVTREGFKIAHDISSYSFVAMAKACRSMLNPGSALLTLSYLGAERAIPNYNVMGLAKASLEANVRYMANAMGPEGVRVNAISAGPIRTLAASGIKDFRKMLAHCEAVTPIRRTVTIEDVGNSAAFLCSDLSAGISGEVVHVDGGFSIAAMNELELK
Kind of assay: Antibacterial activity against Escherichia coli FabI.

In assay [2] the target is T2, Enoyl-[acyl-carrier-protein] reductase [NADPH] FabI (Staphylococcus aureus, UniProt Q6GI75).
T2 sequence (Q6GI75 whole entry): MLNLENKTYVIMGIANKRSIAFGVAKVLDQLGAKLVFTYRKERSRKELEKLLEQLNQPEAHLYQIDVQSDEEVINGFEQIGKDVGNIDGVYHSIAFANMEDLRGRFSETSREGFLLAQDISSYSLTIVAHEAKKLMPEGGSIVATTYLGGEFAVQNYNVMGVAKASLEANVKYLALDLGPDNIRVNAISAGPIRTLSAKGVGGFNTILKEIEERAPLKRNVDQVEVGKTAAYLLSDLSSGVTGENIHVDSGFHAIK
Kind of assay: Antibacterial activity against Staphylococcus aureus FabI.

For assay [3], the system named is Moraxella catarrhalis. The assay can be described thus: In vitro antibacterial activity against Moraxella catarrhalis 1502 FabI. The procedure, abridged:
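Broth microdilution MIC in cation-adjusted Mueller–Hinton broth. Compounds were dissolved in DMSO, diluted 1:10 in water, then serially diluted. Each well received about 1×10⁶ cfu/mL inoculum. Plates were incubated at 35 °C in ambient air for 18–24 h.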

Assay [4] concerns Staphylococcus aureus. The assay can be described thus: In vitro antibacterial activity against Staphylococcus aureus FabI.
Assay [5] concerns Escherichia coli. The assay can be described thus: In vitro antibacterial activity against Escherichia coli FabI.
The target in assay [6] is T1, Enoyl-[acyl-carrier-protein] reductase [NADH] FabI. Kind of assay: Antibacterial activity against Escherichia coli Enoyl-[acyl-carrier-protein] reductase was determined.

As to `O=C(c1ccc(Cl)cc1Cl)N1CCc2c(n(Cc3ccc(O)cc3)c3ccccc23)C1`, the half-maximal inhibitory concentration (IC50) in assay [1] stood at 35.8 µM; in assay [2] it was 1800 nM.

Take `Cc1cc(C(=O)N2CCc3c(n(Cc4ccc(O)cc4)c4ccccc34)C2)ccc1O`: the IC50 in assay [1] came to 4.4 µM; in assay [2], 180 nM. The MIC in assay [3] is 8 µg/mL (≈ 19.4 µM); in assay [4] it was 1 µg/mL (≈ 2.42 µM); in assay [5] it was over 64 µg/mL.

Regarding `O=C(c1cccc(O)c1)N1CCc2c(n(Cc3ccc(O)cc3)c3ccccc23)C1`, the IC50 in assay [1] is over 50 µM; in assay [2] it was 3400 nM.

For `Oc1cc(Cl)ccc1Oc1ccc(Cl)cc1Cl`, the MIC was found to be 0.06 µg/mL (≈ 0.207 µM) in assay [3], 0.03 µg/mL (≈ 0.104 µM) in assay [4] and 4 µg/mL (≈ 13.8 µM) in assay [5].

Consider `CS(=O)(=O)c1ccc(Cn2c3c(c4ccccc42)CCN(C(=O)c2ccc(O)cc2)C3)cc1`, for which the values for the IC50 in assay [1] and in assay [2] were 4.5 µM and 330 nM, respectively.

On to `O=C(O)c1ccc(Cn2c3c(c4ccccc42)CCN(C(=O)c2ccc(O)cc2)C3)cc1`, for which the IC50 in assay [1] was over 50 µM; in assay [2], 8700 nM.

Take `O=C(c1ccccc1)N1CCc2c(n(Cc3ccc(O)cc3)c3ccccc23)C1`: the results for the IC50 in assay [1] and in assay [2] were 2.7 µM and 490 nM, respectively.

In assay [6], `COC(=O)Cn1c2c(c3ccccc31)CCN(C(=O)c1ccc(O)cc1)C2` showed an IC50 of 34.9 µM.

For `Nc1ccc(Cn2c3c(c4ccccc42)CCN(C(=O)c2ccc(O)cc2)C3)cc1`, the values for the IC50 in assay [1] and in assay [2] were 21.4 µM and 670 nM, respectively.

`CN(Cc1cc2ccccc2n1Cc1ccc(O)cc1)C(=O)c1ccc(O)cc1` showed an IC50 in assay [2] of 1000 nM.

With `Cc1cc(C(=O)N2CCc3c(n(Cc4ccc(O)cc4)c4ccccc34)C2)cc(C)c1O`, the IC50 was determined as 23 µM in assay [1] and 2900 nM in assay [2].

On to `O=C(c1ccc(O)c(Cl)c1)N1CCc2c(n(Cc3ccc(O)cc3)c3ccccc23)C1`, for which the IC50 worked out at 3.4 µM in assay [1] and 160 nM in assay [2]. For the same compound, the MIC in assay [3] is 4 µg/mL (≈ 9.24 µM); in assay [4], 1 µg/mL (≈ 2.31 µM); in assay [5], over 64 µg/mL.

Take `O=C(c1ccc(Cl)cc1)N1CCc2c(n(Cc3ccc(O)cc3)c3ccccc23)C1`: the values for the IC50 in assay [1] and in assay [2] were 16.8 µM and 180 nM, respectively. The MIC in assay [3] was over 64 µg/mL; in assay [4], 4 µg/mL (≈ 9.59 µM); in assay [5] it was over 64 µg/mL.

Turning to `Cn1c2c(c3ccccc31)CCN(C(=O)c1ccc(O)cc1)C2`, in assay [6], inhibition was half-maximal at 11 µM (IC50).

Consider `Cc1cc(O)c(C)c(O)c1C(=O)N1CCc2c(n(Cc3ccc(O)cc3)c3ccccc23)C1`, for which the IC50 is over 50 µM in assay [1] and over 50000 nM in assay [2].

In the case of `Cc1ccc(C(=O)N2CCc3c(n(Cc4ccc(O)cc4)c4ccccc34)C2)c(O)c1`, the IC50 in assay [1] stood at 8.2 µM; in assay [2], 120 nM. Further, the MIC was 4 µg/mL (≈ 9.7 µM) in assay [3], 1 µg/mL (≈ 2.42 µM) in assay [4] and over 64 µg/mL in assay [5].

For `Nc1ccc(C(=O)N2CCc3c(n(Cc4ccc(O)cc4)c4ccccc34)C2)cc1`, the IC50 in assay [1] stood at 4 µM; in assay [2], 1000 nM.

With `COC(=O)CCCCn1c2c(c3ccccc31)CCN(C(=O)c1ccc(O)cc1)C2`, the IC50 in assay [6] was found to be 26.8 µM.

As to `CNc1ccc(C(=O)N2CCc3c(n(Cc4ccc(O)cc4)c4ccccc34)C2)cc1`, the IC50 in assay [1] is 38.6 µM; in assay [2], 2100 nM.

`O=C(c1ccc(Cl)cc1O)N1CCc2c(n(Cc3ccc(O)cc3)c3ccccc23)C1`: the IC50 in assay [1] worked out at 6.1 µM; in assay [2] it was 160 nM. For the same compound, the MIC in assay [3] was 2 µg/mL (≈ 4.62 µM); in assay [4], 1 µg/mL (≈ 2.31 µM); in assay [5] it was over 64 µg/mL.

Consider `O=C(c1ccc(O)cc1)N1CCc2c([nH]c3ccccc23)C1c1ccc(O)cc1` (configuration not stated), for which it took 28100 nM to reach half-maximal inhibition in assay [2] (IC50).

Consider `COc1ccc(C(=O)N2CCc3c(n(Cc4ccc(O)cc4)c4ccccc34)C2)cc1`, for which the IC50 was determined as 35.5 µM in assay [1] and 370 nM in assay [2].

Compound `O=C(c1ccc(O)cc1)N1CCc2c(n(Cc3cccc(O)c3)c3ccccc23)C1` came in with an IC50 in assay [6] of 8.8 µM.

`Cc1ccc(C(=O)N2CCc3c(n(Cc4ccc(O)cc4)c4ccccc34)C2)cc1`: the values for the IC50 in assay [1] and in assay [2] were 5.2 µM and 240 nM, respectively. The MIC in assay [3] is over 64 µg/mL; in assay [4] it was 0.5 µg/mL (≈ 1.26 µM); in assay [5], over 64 µg/mL.

With `COC(=O)c1ccc(C(=O)N2CCc3c(n(Cc4ccc(O)cc4)c4ccccc34)C2)cc1`, the IC50 in assay [1] is over 50 µM; in assay [2], 2000 nM.

As for `O=C(c1ccc(O)cc1)N1CCc2c(n(Cc3ccc(F)cc3)c3ccccc23)C1`, the IC50 in assay [1] was found to be 4.2 µM; in assay [2], 250 nM.

Take `O=C(c1ccc(O)cc1)N1CCc2c(n(Cc3ccccc3)c3ccccc23)C1`: inhibition in assay [6] was half-maximal at 27 µM (IC50).

In assay [6], `O=C(c1ccc(O)cc1)N1CCc2c([nH]c3ccccc23)C1` showed an IC50 of 18 µM.

As to `O=C(c1ccc(O)cc1)N1CCc2c(n(Cc3ccc(O)cc3)c3ccccc23)C1`, the IC50 in assay [1] was determined as 4.2 µM; in assay [2] it was 110 nM. The MIC in assay [3] was 8 µg/mL (≈ 20.1 µM); in assay [4], 0.5 µg/mL (≈ 1.25 µM); in assay [5], over 64 µg/mL.

For the compound `O=C(c1cc(Cl)cc(Cl)c1O)N1CCc2c(n(Cc3ccc(O)cc3)c3ccccc23)C1`, the 50% inhibitory concentration (IC50) in assay [1] worked out at 9.9 µM; in assay [2], 1800 nM.

The compound `O=C(c1ccc(O)cc1)N1CCc2c(c3ccccc3n2Cc2ccc(O)cc2)C1` had an IC50 in assay [2] of 32400 nM.

Consider `O=C(c1ccccc1O)N1CCc2c(n(Cc3ccc(O)cc3)c3ccccc23)C1`, for which the IC50 was 4.3 µM in assay [1] and 720 nM in assay [2]. Further, the MIC in assay [3] is 8 µg/mL (≈ 20.1 µM); in assay [4], 4 µg/mL (≈ 10 µM); in assay [5], over 64 µg/mL.

On to `CCCCc1ccc(C(=O)N2CCc3c(n(Cc4ccc(O)cc4)c4ccccc34)C2)cc1`, for which the values for the IC50 in assay [1] and in assay [2] were over 50 µM and 510 nM, respectively.

Values taken from ChEMBL document CHEMBL1133924, “Inhibitors of bacterial enoyl acyl carrier protein reductase (FabI): 2,9-disubstituted 1,2,3,4-tetrahydropyrido[3,4-b]indoles as potential antibacterial agents” (Bioorg Med Chem Lett, 2001).
